Experimental data: ChEMBL document CHEMBL4706613, “Novel 3-substituted coumarins as selective human carbonic anhydrase IX and XII inhibitors: Synthesis, biological and molecular dynamics analysis” (Eur J Med Chem, 2021)

Tests used:
Carbonic anhydrase 1 [1] = target: T1, Carbonic anhydrase 1 (Homo sapiens, UniProt P00915); assay: Inhibition of human CA1 preincubated for 6 hrs by phenol red dye based stopped flow CO2 hydration assay
Procedure, shortened: (§1)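 Ki values are the mean of three separate assays, with errors within ±5–10% of the reported values. Coumarin derivatives were incubated with the enzyme for 6 h before measurement.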

Carbonic anhydrase 9 [2] = target: T2, Carbonic anhydrase 9 (Homo sapiens, UniProt Q16790); assay: Inhibition of human CA9 preincubated for 6 hrs by phenol red dye based stopped flow CO2 hydration assay; procedure, shortened: as §1
Carbonic anhydrase 2 [3] = target: T3, Carbonic anhydrase 2 (Homo sapiens, UniProt P00918); assay: Inhibition of human CA2 preincubated for 6 hrs by phenol red dye based stopped flow CO2 hydration assay; procedure, shortened: as §1
Carbonic anhydrase 12 = Carbonic anhydrase 12 (Homo sapiens, UniProt O43570); assay: Inhibition of human CA12 preincubated for 6 hrs by phenol red dye based stopped flow CO2 hydration assay
Sequence of Carbonic anhydrase 12 (O43570 whole entry): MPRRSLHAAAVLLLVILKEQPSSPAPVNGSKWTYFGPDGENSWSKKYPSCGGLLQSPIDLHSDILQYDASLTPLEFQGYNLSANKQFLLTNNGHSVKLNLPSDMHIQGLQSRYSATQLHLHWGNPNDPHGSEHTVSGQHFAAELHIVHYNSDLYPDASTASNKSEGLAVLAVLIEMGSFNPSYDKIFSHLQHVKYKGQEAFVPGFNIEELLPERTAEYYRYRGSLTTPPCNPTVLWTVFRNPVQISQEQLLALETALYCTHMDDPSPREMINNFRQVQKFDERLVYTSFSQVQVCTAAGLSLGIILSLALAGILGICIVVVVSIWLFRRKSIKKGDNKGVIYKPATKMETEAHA

Carbonic anhydrase 9 [4] = target: T2, Carbonic anhydrase 9; assay: Inhibition of human CA9 preincubated for 15 mins by phenol red dye based stopped flow CO2 hydration assay
Carbonic anhydrase 2 [5] = target: T3, Carbonic anhydrase 2; assay: Inhibition of human CA2 preincubated for 15 mins by phenol red dye based stopped flow CO2 hydration assay
Carbonic anhydrase 1 [6] = target: T1, Carbonic anhydrase 1; assay: Inhibition of human CA1 preincubated for 15 mins by phenol red dye based stopped flow CO2 hydration assay

T1 sequence (P00915 whole entry): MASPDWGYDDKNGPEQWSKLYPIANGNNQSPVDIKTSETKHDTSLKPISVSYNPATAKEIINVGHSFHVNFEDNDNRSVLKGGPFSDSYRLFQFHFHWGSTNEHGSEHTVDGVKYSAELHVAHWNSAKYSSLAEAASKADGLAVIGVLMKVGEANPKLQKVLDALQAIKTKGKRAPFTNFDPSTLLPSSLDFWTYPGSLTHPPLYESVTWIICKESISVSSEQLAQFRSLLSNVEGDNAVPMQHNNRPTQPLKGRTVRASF

Row | Structure (SMILES) | Ki (Carbonic anhydrase 1 [1]) | Ki (Carbonic anhydrase 9 [2]) | Ki (Carbonic anhydrase 2 [3]) | Ki (Carbonic anhydrase 12) | Ki (Carbonic anhydrase 9 [4]) | Ki (Carbonic anhydrase 2 [5]) | Ki (Carbonic anhydrase 1 [6])
1 | O=C(CS(=O)(=O)c1ccccc1)c1cc2ccccc2oc1=O | > 100000 nM | 41.4 nM | > 100000 nM | 60.1 nM |  |  | 
2 | C/C(=N\Nc1ccc(S(N)(=O)=O)cc1)c1cc2ccccc2oc1=O |  |  |  |  | 43.8 nM |  | 
3 | C/C(=N\Nc1ccc(S(N)(=O)=O)cc1)c1cc2cc(Br)ccc2oc1=O |  |  |  |  | 24.2 nM |  | 
4 | O=C(N/N=C(\CS(=O)(=O)c1ccccc1)c1cc2ccccc2oc1=O)c1ccccc1 | > 100000 nM | 16000 nM | > 100000 nM |  |  |  | 
5 | O=c1oc2ccccc2cc1/C(CS(=O)(=O)c1ccccc1)=N/Nc1ccccc1 | > 100000 nM | 1500 nM | > 100000 nM |  |  |  | 
6 | NS(=O)(=O)c1ccc(N/N=C(\CS(=O)(=O)c2ccccc2)c2cc3cc(Br)ccc3oc2=O)cc1 |  |  |  |  | 63.6 nM | 276 nM | 3460 nM
7 | Cc1ccc(S(=O)(=O)C/C(=N\Nc2ccccc2)c2cc3ccccc3oc2=O)cc1 | > 100000 nM | 3940 nM | > 100000 nM |  |  |  | 
8 | Cc1ccc(S(=O)(=O)CC(=O)c2cc3cc(Br)ccc3oc2=O)cc1 | > 100000 nM | 87.2 nM | > 100000 nM |  |  |  | 
9 | C/C(=N\NC(=O)c1ccc(S(N)(=O)=O)cc1)c1cc2ccccc2oc1=O |  |  |  |  | 31.6 nM | 26.3 nM | 77.6 nM
10 | Cc1ccc(S(=O)(=O)C/C(=N\NC(=O)c2ccc(S(N)(=O)=O)cc2)c2cc3ccccc3oc2=O)cc1 |  |  |  |  | 42.1 nM | 365 nM | 1350 nM
11 | O=c1oc2ccc(Br)cc2cc1/C(CS(=O)(=O)c1ccccc1)=N/Nc1ccccc1 | > 100000 nM | 4640 nM | > 100000 nM |  |  |  | 
12 | Cc1ccc(S(=O)(=O)C/C(=N\Nc2ccc(S(N)(=O)=O)cc2)c2cc3cc(Br)ccc3oc2=O)cc1 |  |  |  |  |  | 538 nM | 3960 nM
13 | Cc1ccc(S(=O)(=O)C/C(=N\Nc2ccc(S(N)(=O)=O)cc2)c2cc3ccccc3oc2=O)cc1 |  |  |  |  | 76 nM | 560 nM | 2600 nM
14 | NS(=O)(=O)c1ccc(C(=O)N/N=C(\CS(=O)(=O)c2ccccc2)c2cc3ccccc3oc2=O)cc1 |  |  |  |  | 18.6 nM | 225 nM | 1540 nM
15 | C/C(=N\NC(=O)c1ccc(S(N)(=O)=O)cc1)c1cc2cc(Br)ccc2oc1=O |  |  |  |  | 19.8 nM | 12.1 nM | 92.5 nM
16 | NS(=O)(=O)c1ccc(N/N=C(\CS(=O)(=O)c2ccccc2)c2cc3ccccc3oc2=O)cc1 |  |  |  |  | 89.1 nM | 442 nM | 824 nM
17 | Cc1ccc(S(=O)(=O)C/C(=N\Nc2ccccc2)c2cc3cc(Br)ccc3oc2=O)cc1 | > 100000 nM | 8110 nM | > 100000 nM |  |  |  | 
18 | O=C(N/N=C(\CS(=O)(=O)c1ccccc1)c1cc2cc(Br)ccc2oc1=O)c1ccccc1 | > 100000 nM | 8860 nM | > 100000 nM |  |  |  | 
19 | O=C(CS(=O)(=O)c1ccccc1)c1cc2cc(Br)ccc2oc1=O | > 100000 nM | 76.6 nM | > 100000 nM |  |  |  | 
20 | Cc1ccc(S(=O)(=O)CC(=O)c2cc3ccccc3oc2=O)cc1 | > 100000 nM | 66.3 nM | > 100000 nM |  |  |  | 
